Reference: ChEMBL document CHEMBL1154674, “Synthesis and evaluation of three 18F-labeled aminophenylbenzothiazoles as amyloid imaging agents” (J Med Chem, 2009)

Molecular target: Amyloid-beta precursor protein (Homo sapiens, UniProt P05067)
Experiment: Displacement of [125I]IMPY from beta-amyloid plaques in Alzheimer's disease patient brain homogenate
Format: tissue-based
In short: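 Test compound was added at 10^-5–10^-10 M, serially diluted in PBS containing 0.1% BSA. Nonspecific binding was defined with 600 nM unlabeled IMPY. Incubation was 37 °C for 2 h, followed by GF/B vacuum filtration, PBS washes and γ counting. Ki came from nonlinear regression.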

Chain of Amyloid-beta precursor protein (P05067 whole entry): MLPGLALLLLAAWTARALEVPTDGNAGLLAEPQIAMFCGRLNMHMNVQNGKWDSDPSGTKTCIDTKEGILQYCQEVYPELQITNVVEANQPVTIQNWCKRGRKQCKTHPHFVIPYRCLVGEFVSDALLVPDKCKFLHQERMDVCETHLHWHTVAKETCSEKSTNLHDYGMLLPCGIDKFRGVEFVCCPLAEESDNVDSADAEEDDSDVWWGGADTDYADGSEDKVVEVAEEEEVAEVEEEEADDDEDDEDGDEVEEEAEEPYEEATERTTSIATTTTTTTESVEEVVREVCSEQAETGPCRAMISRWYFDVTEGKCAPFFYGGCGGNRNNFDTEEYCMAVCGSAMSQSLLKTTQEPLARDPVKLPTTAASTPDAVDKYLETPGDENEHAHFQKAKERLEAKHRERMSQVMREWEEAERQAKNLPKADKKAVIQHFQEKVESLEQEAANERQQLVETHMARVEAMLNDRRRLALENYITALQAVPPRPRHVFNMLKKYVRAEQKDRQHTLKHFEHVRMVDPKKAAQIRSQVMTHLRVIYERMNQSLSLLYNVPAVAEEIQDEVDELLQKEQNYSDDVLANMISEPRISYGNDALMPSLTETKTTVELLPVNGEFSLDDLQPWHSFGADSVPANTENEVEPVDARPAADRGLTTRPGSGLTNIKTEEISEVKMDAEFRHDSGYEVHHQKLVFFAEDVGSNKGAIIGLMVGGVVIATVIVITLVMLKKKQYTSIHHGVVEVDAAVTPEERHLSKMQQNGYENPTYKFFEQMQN

Ki: 3.8 nM
Compound: CN(C)c1ccc2nc(-c3ccc(F)cc3)sc2c1
